Data reported in ChEMBL document CHEMBL1124108, “Antihypertensive thiadiazoles. 2. Vasodilator activity of some 2-aryl-5-guanidino-1,3,4-thiadiazoles” (1988).

What was measured:
Rattus norvegicus [1] = assay: Increase in diastolic blood pressure for 1.0 ug/kg intravenous dosing of noradrenaline in pithed rats; format: functional, Artery
Method in brief: (§1)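 The pithed-rat preparation was used: male rats (200-300 g) got drug or isotonic saline ip in groups of five, 2 h beforehand (one reference agent 1 h). Doses were 50, 25 or 5 mg/kg. Rats were under halothane, cannulated, pithed and ventilated with room air. Noradrenaline (0.1-1.0 µg/kg) or angiotensin (0.03-0.3 µg/kg) was injected iv, and the increase in diastolic pressure was recorded in mmHg.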

Rattus norvegicus [2] = assay: Increase in diastolic blood pressure for 0.03 ug/kg intravenous dosing of angiotensin in pithed rats; format: functional, Artery; method in brief: as §1
Rattus norvegicus [3] = species on record: Rattus norvegicus; assay: Increase in diastolic blood pressure for 3 Htz electrical stimulation in the pithed rats; format: functional, Artery
Method in brief: (§2)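 Male rats (200-300 g) were given drug or isotonic saline ip, in groups of five, 2 h before pithing (one reference agent 1 h before). Doses were 50 or 25 mg/kg, or 5 mg/kg for the reference agent. Rats were put under halothane, tracheally cannulated, pithed through the left orbit and ventilated with room air at 50 strokes/min. After iv tubocurarine (1 mg/kg), the whole sympathetic outflow was stimulated at 1, 3 or 6 Hz (0.5 ms, 20 V, 15 s). The rise in diastolic pressure was recorded in mmHg.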

Rattus norvegicus [4] = assay: Increase in diastolic blood pressure for 0.1 ug/kg intravenous dosing of angiotensin in pithed rats; format: functional, Artery; method in brief: as §1
Rattus norvegicus [5] = species on record: Rattus norvegicus; assay: Increase in diastolic blood pressure for 1 Htz electrical stimulation in the pithed rats; format: functional, Artery; method in brief: as §2
Rattus norvegicus [6] = assay: Increase in diastolic blood pressure for 0.1 ug/kg intravenous dosing of noradrenaline in pithed rats; format: functional, Artery; method in brief: as §1
Rattus norvegicus [7] = species on record: Rattus norvegicus; assay: Increase in diastolic blood pressure for 6 Htz electrical stimulation in the pithed rats; format: functional, Artery; method in brief: as §2
Rattus norvegicus [8] = assay: Increase in diastolic blood pressure for 0.3 ug/kg intravenous dosing of noradrenaline in pithed rats; format: functional, Artery; method in brief: as §1
Rattus norvegicus [9] = assay: Increase in diastolic blood pressure for 0.3 ug/kg intravenous dosing of angiotensin in pithed rats; format: functional, Artery; method in brief: as §1
Rattus norvegicus [10] = assay: Increase in diastolic blood pressure at 0.1 ug/kg intravenous dosing of noradrenaline in pithed rats; format: functional, Artery; method in brief: as §1
Rattus norvegicus [11] = assay: Increase in diastolic blood pressure at 0.03 ug/kg intravenous dosing of angiotensin in pithed rats; format: functional, Artery; method in brief: as §1
Rattus norvegicus [12] = species on record: Rattus norvegicus; assay: Increase in diastolic blood pressure at 1 Htz electrical stimulation in the pithed rats; format: functional, Artery; method in brief: as §2
Rattus norvegicus [13] = assay: Increase in diastolic blood pressure at 0.1 ug/kg intravenous dosing of angiotensin in pithed rats; format: functional, Artery; method in brief: as §1
Rattus norvegicus [14] = assay: Summation of percentage reductions, compared to pretreatment controls, in MABP of DOCA hypertensive rats at 1,2,3,5,8 hr after the 100 mg/kg oral dose.; format: functional
Method in brief: (§3)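 DOCA hypertensive rats (n = 5) were dosed orally. MABP (diastolic + one-third pulse pressure) was read before dosing and at 1, 2, 3, 5 and 8 h. The value is the sum of the % reductions from pretreatment control over these five time points.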

Rattus norvegicus [15] = assay: Maximum percentage reduction in mean arterial blood pressure in metacorticoid (DOCA) hypertensive rats at a standard oral dose of 100 mg/kg; format: functional
Method in brief: (§4)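 Rats were DOCA hypertensive. For oral dosing, food was withdrawn 18 h before; rats dosed ip were not starved. The vehicle was isotonic saline. Pressure was recorded by transducer under minimal restraint: twice before dosing, then at 1, 2, 3, 5 and 22 h. MABP was taken as diastolic + one-third pulse pressure. The value is the maximum % fall from the mean of the two pretreatment readings, n = 3-5.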

Rattus norvegicus [16] = assay: Increase in diastolic blood pressure at 1.0 ug/kg intravenous dosing of noradrenaline in pithed rats; format: functional, Artery; method in brief: as §1
Rattus norvegicus [17] = assay: Increase in diastolic blood pressure at r 0.3 ug/kg intravenous dosing of noradrenaline in pithed rats; format: functional, Artery; method in brief: as §1
Rattus norvegicus [18] = species on record: Rattus norvegicus; assay: Increase in diastolic blood pressure at 6 Htz electrical stimulation in the pithed rats; format: functional, Artery; method in brief: as §2
Rattus norvegicus [19] = assay: Increase in diastolic blood pressure at 0.3 ug/kg intravenous dosing of angiotensin in pithed rats; format: functional, Artery; method in brief: as §1
Rattus norvegicus [20] = species on record: Rattus norvegicus; assay: Increase in diastolic blood pressure at 3 Htz electrical stimulation in the pithed rats; format: functional, Artery; method in brief: as §2
Rattus norvegicus [21] = assay: Summation of percentage reductions, compared to pretreatment controls, in MABP of DOCA hypertensive rats at 1,2,3,5,8 hr after the 50 mg/kg oral dose.; format: functional; method in brief: as §3
Rattus norvegicus [22] = assay: Maximum percentage reduction in mean arterial blood pressure in metacorticoid (DOCA) hypertensive rats at a standard oral dose of 50 mg/kg; format: functional; method in brief: as §4
Rattus norvegicus [23] = assay: Maximum percentage reduction in mean blood pressure and heart rate in metacorticoid (DOCA) hypertensive rats at a standard intraperitoneal dose of 100 mg/kg; format: functional
Rattus norvegicus [24] = assay: Increase in diastolic blood pressure at 0.3 ug/kg intravenous dosing of noradrenaline in pithed rats; format: functional, Artery; method in brief: as §1
Rattus norvegicus [25] = assay: Maximum percentage reduction in mean blood pressure in metacorticoid (DOCA) hypertensive rats at a standard intraperitoneal dose of 100 mg/kg; format: functional; method in brief: as §4
Rattus norvegicus [26] = assay: Maximum percentage reduction in mean blood pressure in metacorticoid (DOCA) hypertensive rats at a standard oral dose of 100 mg/kg; format: functional; method in brief: as §4
Rattus norvegicus [27] = assay: Maximum percentage reduction in mean blood pressure in metacorticoid (DOCA) hypertensive rats at a standard oral dose of 50 mg/kg; format: functional; method in brief: as §4
Rattus norvegicus [28] = assay: Maximum percentage reduction in mean blood pressure in metacorticoid (DOCA) hypertensive rats at a standard oral dose of 10 mg/kg; format: functional; method in brief: as §4

For `NNc1nncc2ccccc12` [HYDRALAZINE], the “Increase in blood pressure” value (Rattus norvegicus [1]) was 28 mmHg, the “Increase in blood pressure” value (Rattus norvegicus [2]) was 8 mmHg and the “Increase in blood pressure” value (Rattus norvegicus [3]) was 42 mmHg. For the same molecule, the “Increase in blood pressure” value (Rattus norvegicus [4]) was 21 mmHg, the “Increase in blood pressure” value (Rattus norvegicus [5]) was 28 mmHg and the “Increase in blood pressure” value (Rattus norvegicus [6]) was 8 mmHg. For the same molecule, the “Increase in blood pressure” value (Rattus norvegicus [7]) was 54 mmHg, the “Increase in blood pressure” value (Rattus norvegicus [8]) was 15 mmHg and the “Increase in blood pressure” value (Rattus norvegicus [9]) was 38 mmHg.

For `Cc1ccccc1-c1nnc(NC2=NCCN2)s1.Cl`, the “Increase in blood pressure” value (Rattus norvegicus [10]) was 10 mmHg, the “Increase in blood pressure” value (Rattus norvegicus [11]) was 15 mmHg and the “Increase in blood pressure” value (Rattus norvegicus [12]) was 17 mmHg. The “Increase in blood pressure” value (Rattus norvegicus [13]) was 27 mmHg, the “Summation MABP” value (Rattus norvegicus [14]) was 194 and the Reduction (Rattus norvegicus [15]) was 43%. For the same molecule, the “Increase in blood pressure” value (Rattus norvegicus [16]) was 44 mmHg, the “Increase in blood pressure” value (Rattus norvegicus [17]) was 21 mmHg and the “Increase in blood pressure” value (Rattus norvegicus [18]) was 45 mmHg. For the same molecule, the “Increase in blood pressure” value (Rattus norvegicus [19]) was 43 mmHg, the “Increase in blood pressure” value (Rattus norvegicus [20]) was 34 mmHg and the “Summation MABP” value (Rattus norvegicus [21]) was 117. It also gave a Reduction (Rattus norvegicus [22]) of 28%.

In the case of `COc1ccc(-c2nnc(N=C(N)N)s2)cc1.Cl`, the Reduction (Rattus norvegicus [23]) is reported as 28%.

For `CCCC/N=C(/N)Nc1nnc(-c2ccccc2C)s1.Cl`, the “Increase in blood pressure” value (Rattus norvegicus [13]) was 23 mmHg, the “Summation MABP” value (Rattus norvegicus [14]) was 159 and the Reduction (Rattus norvegicus [15]) was 39%. The “Increase in blood pressure” value (Rattus norvegicus [20]) was 20 mmHg, the “Summation MABP” value (Rattus norvegicus [21]) was 126 and the Reduction (Rattus norvegicus [22]) was 31%. The “Increase in blood pressure” value (Rattus norvegicus [24]) was 42 mmHg.

Work on `Cl.N=C(N)Nc1nnc(-c2ccc(Cl)cc2)s1` yielded a Reduction (Rattus norvegicus [25]) of 18%.

With `Cl.N=C(N)Nc1nnc(-c2ccccc2Br)s1` the “Increase in blood pressure” value (Rattus norvegicus [1]) was 50 mmHg, the “Increase in blood pressure” value (Rattus norvegicus [2]) was 3 mmHg and the “Increase in blood pressure” value (Rattus norvegicus [3]) was 31 mmHg. For the same molecule, the “Increase in blood pressure” value (Rattus norvegicus [4]) was 7 mmHg, the Reduction (Rattus norvegicus [26]) was 41% and the “Increase in blood pressure” value (Rattus norvegicus [5]) was 17 mmHg. For the same molecule, the “Increase in blood pressure” value (Rattus norvegicus [6]) was 13 mmHg, the “Increase in blood pressure” value (Rattus norvegicus [7]) was 38 mmHg and the “Increase in blood pressure” value (Rattus norvegicus [8]) was 27 mmHg. The Reduction (Rattus norvegicus [27]) was 29% and the “Increase in blood pressure” value (Rattus norvegicus [9]) was 17 mmHg.

`N=C(N)Nc1nnc(-c2c(Cl)cccc2Cl)s1` was tested, and the Reduction (Rattus norvegicus [23]) was 34%.

Molecule `Nc1cc(N2CCCCC2)nc(N)[n+]1[O-]` [MINOXIDIL] has a Reduction (Rattus norvegicus [28]) of 42%.

`COCC/N=C(/N)Nc1nnc(-c2ccccc2C)s1.Cl` was tested, and the “Increase in blood pressure” value (Rattus norvegicus [1]) was 45 mmHg, the “Increase in blood pressure” value (Rattus norvegicus [2]) was 14 mmHg and the “Increase in blood pressure” value (Rattus norvegicus [3]) was 52 mmHg. For the same molecule, the “Increase in blood pressure” value (Rattus norvegicus [4]) was 28 mmHg, the “Summation MABP” value (Rattus norvegicus [14]) was 157 and the Reduction (Rattus norvegicus [26]) was 37%. For the same molecule, the “Increase in blood pressure” value (Rattus norvegicus [5]) was 30 mmHg, the “Increase in blood pressure” value (Rattus norvegicus [6]) was 13 mmHg and the “Increase in blood pressure” value (Rattus norvegicus [7]) was 65 mmHg. The “Increase in blood pressure” value (Rattus norvegicus [8]) was 25 mmHg, the “Summation MABP” value (Rattus norvegicus [21]) was 113 and the Reduction (Rattus norvegicus [27]) was 29%. For the same molecule, the “Increase in blood pressure” value (Rattus norvegicus [9]) was 44 mmHg.

For `Cc1ccccc1-c1nnc(N=C(N)N)s1.Cl`, the “Increase in blood pressure” value (Rattus norvegicus [10]) was 12 mmHg, the “Increase in blood pressure” value (Rattus norvegicus [11]) was 2 mmHg and the “Increase in blood pressure” value (Rattus norvegicus [12]) was 13 mmHg. For the same molecule, the “Increase in blood pressure” value (Rattus norvegicus [13]) was 9 mmHg, the “Summation MABP” value (Rattus norvegicus [14]) was 167 and the Reduction (Rattus norvegicus [15]) was 41%. For the same molecule, the “Increase in blood pressure” value (Rattus norvegicus [16]) was 39 mmHg, the “Increase in blood pressure” value (Rattus norvegicus [18]) was 35 mmHg and the “Increase in blood pressure” value (Rattus norvegicus [19]) was 22 mmHg. For the same molecule, the “Increase in blood pressure” value (Rattus norvegicus [20]) was 29 mmHg, the “Summation MABP” value (Rattus norvegicus [21]) was 115 and the Reduction (Rattus norvegicus [22]) was 36%. For the same molecule, the “Increase in blood pressure” value (Rattus norvegicus [24]) was 23 mmHg.
